G6PDH CS: inhibits Leuconostoc G6PDH, flagging false hits in G6PDH-based assays; Purified L. mesenteroides G6PDH, diaphorase/resazurin coupled fluorescence, 45 min; inhibition, % at 5 µM; 200,000 compounds, 0.12% hits; AID 1020; in the data active means inhibition above about 50%
Diaph act CS: diaphorase activation or chemical reduction counter-screen; Diaphorase/resazurin coupled assay, resorufin fluorescence, 16 min; stronger effect = higher value; 1 = vehicle wells, 0 = NADH-free wells; activation factor at 20 µM; 190,000 compounds, 0.005% hits; AID 1229;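 active means diaphorase activity raised at least twofold by the compound at 20 µM; inactive means activation factor below 2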
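Material: Clostridium kluyveri diaphorase, purified enzyme; Quantity: enzyme 0.07 U/mL final; Medium: HEPES pH 7.4 buffer with MgCl2 and Tween 20; Dosing: single compound dose of 20 µM, 1% DMSO final; Schedule: 16 min reaction at room temperature; Measured by: red resorufin fluorescence at 544/590 nm excitation/emission.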
Diaph inh CS: diaphorase inhibition or chemical oxidation counter-screen; diaphorase resazurin-to-resorufin fluorescence, NADH, 16 min; bacterial (C. kluyveri) enzyme, not human; inhibition, % at 20 µM; 190,000 compounds, 0.69% hits; AID 1217;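 active means primary screen inhibition at 20 µM above a set limit, cut at about 50% in these data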
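Test system: diaphorase enzyme from Clostridium kluyveri; amount: diaphorase at 0.14 U/mL in enzyme working solution; detection: fluorescence of resorufin formed from resazurin, Ex 544/Em 590 nm; times: reaction incubation of 16 min at room temperature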
Redox H2O2 prof: compounds producing H2O2 with reducing agent – biochemical, NIH compound library profiling, artefact control for MLSCN library redox annotation, primary screen; DTT-dependent redox cycling H2O2, phenol red/HRP absorbance; 100% = 100 µM peroxide control, 0% = buffer; activation, % at 10 µM; 200,000 compounds, 0.03% hits; AID 878;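 active means activation of at least 50% relative to the plate's high and low controls in the primary single-dose screen; inactive means activation below 50%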;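 further: compound incubated with DTT at 0.8 mM final as the reducing agent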
PMI act: increases human mannose-6-phosphate isomerase activity | purified human PMI, coupled resazurin fluorescence, 20 min; stronger effect = higher value; 1 = vehicle control, 0 substrate-free wells | 190,000 compounds, 0.005% hits | AID 1214 | activation factor at 20 µM | P34949;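 active means activation factor of 2 or more at 20 µM, relative to plate controls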
Target sequence (P34949 whole entry, looked up): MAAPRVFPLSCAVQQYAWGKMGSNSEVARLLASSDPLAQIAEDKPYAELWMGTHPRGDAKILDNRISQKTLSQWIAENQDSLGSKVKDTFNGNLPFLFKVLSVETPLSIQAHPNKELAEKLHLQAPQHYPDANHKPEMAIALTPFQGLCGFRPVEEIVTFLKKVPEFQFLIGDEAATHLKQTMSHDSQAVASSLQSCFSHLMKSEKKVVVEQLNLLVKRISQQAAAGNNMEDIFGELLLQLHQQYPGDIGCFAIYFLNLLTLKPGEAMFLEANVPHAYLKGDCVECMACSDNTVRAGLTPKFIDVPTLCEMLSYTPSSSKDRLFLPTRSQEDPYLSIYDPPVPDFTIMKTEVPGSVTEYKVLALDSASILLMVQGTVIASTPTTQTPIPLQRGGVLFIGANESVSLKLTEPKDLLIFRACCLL
PMI act satM6P: PMI (human) activation, high substrate; P34949; coupled PMI enzyme assay, resazurin fluorescence, 20 min; stronger effect = higher value; 1 = untreated enzyme, 0 = substrate-free blank; activation factor at 20 µM; 190,000 compounds, 0.34% hits;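 active means activation factor of 2 or more at 20 µM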
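Material: human phosphomannose isomerase with PGI, G6PDH, diaphorase coupling enzymes. Quantity: 15 ng/mL PMI. Medium: HEPES pH 7.4 buffer with MgCl2 and Tween-20. Reagent: Near-saturating mannose-6-phosphate, 1.0 mM. Compound: 20 µM single dose. Times: enzyme reaction with compound 20 min at room temperature. Detection: resorufin fluorescence at Ex 544/Em 590 nm.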
Numbers stand for hits; – = inactive; · = no result given. In the library only some 1.1% were active in any assay of this set; here they are far more common.

SMILES	G6PDH CS	Diaph act CS	Diaph inh CS	Redox H2O2 prof	PMI act	PMI act satM6P
Cc1cc(O)c(/C=N/Nc2ccccc2)c(=O)o1	–	–	–	–	–	2
O=C(O)CC/C(=N/Nc1ncc(C(F)(F)F)cc1Cl)C(=O)O	–	–	53	–	–	–
CCSc1ncc(/C=N/Nc2ccc(F)cc2)n1C	–	–	–	–	–	2
CCCCn1nc(C(=O)Oc2ccc3c(C)cc(=O)oc3c2)c2ccccc2c1=O	–	–	–	–	–	–
COc1cc(C(=O)NNC(=S)NC(=O)c2ccc(Cl)cc2)cc(OC)c1OC	–	–	61	–	–	–
O=C(NCCC1=CCCCC1)Nc1ccc2nsnc2c1	–	·	·	–	·	·
O=C(N/N=C/c1ccc(N2CCOCC2)o1)c1cccc([N+](=O)[O-])c1	–	–	76	–	–	–
NC(=O)CN1CCOCCN(CC(N)=O)CCOCC1	56	–	–	·	–	–
CCOC(=O)C1=C(C)NC(=O)CC1c1cc2c(cc1[N+](=O)[O-])OCO2 (stereo unspecified)	–	–	72	–	–	–
O=C(O)CCc1ncc(C(F)(F)F)cc1Cl	–	–	–	–	–	–
O=c1nc2c(O)cccn2c2c1c(=O)[nH]c1ccccc12	–	–	75	–	–	–
CC(=O)NC1=C(NC2CCS(=O)(=O)C2)C(=O)c2ccccc2C1=O (stereo unspecified)	–	–	–	–	–	–
COc1cccc(C2(O)CC(C(F)(F)F)=NN2C(=O)c2ccccn2)c1 (stereo unspecified)	–	–	–	–	–	–
Cc1cccnc1NC1OC(=O)c2ccccc21 (stereo unspecified)	–	–	–	–	–	–
Cc1nc2sc3c(c2c(=O)[nH]1)CCC3	–	–	–	–	–	–
COc1ccc(N2CCN(C(CNC(=O)C(=O)NCCc3c[nH]c4ccccc34)c3ccco3)CC2)cc1 (stereo unspecified)	–	–	–	–	–	–
Cc1ccc(S(=O)(=O)NCCC(=O)Nc2ccc(C)cc2C(=O)c2ccccc2)cc1	–	–	–	–	–	–
O=C(N/N=C/c1c(O)n(-c2ccc(Cl)cn2)c(=O)c2ccccc12)c1ccncc1	–	–	59	–	–	–
CCOc1cc(CNc2ccc3cn[nH]c3c2)ccc1OC	–	–	56.9	–	–	–
O=C1NC(=S)S/C1=C\c1ccc(SCc2ccccc2)o1	–	–	–	–	–	–
CCOC(=O)c1cc(NC(=O)c2ccc(OC)cc2)c(=O)oc1-c1ccccc1	–	–	–	–	–	–
COc1ccc(Cc2nc3ccccc3n2C)cc1	–	–	–	–	–	–
COC(=O)CC1Sc2ccccc2NC1=O (stereo unspecified)	–	–	–	–	–	–
Cc1cc(C)c2c(N)c(C(=O)N3CCN(c4ncccn4)CC3)sc2n1	–	–	–	–	–	2
O=C(/C=C/c1cccc([N+](=O)[O-])c1)n1cnc2ccccc21	–	–	–	–	–	–
SMILES	G6PDH CS	Diaph act CS	Diaph inh CS	Redox H2O2 prof	PMI act	PMI act satM6P
CCN(CC)CCN(Cc1cc2ccc(C)c(C)c2[nH]c1=O)C(=S)NCc1ccco1	–	–	–	–	–	–
Nn1cc(-c2ccccc2)nc1SCC(=O)N1CCN(S(=O)(=O)c2ccc(Cl)cc2)CC1	–	–	54	–	–	–
COc1cc(C2Nc3ccc4ncccc4c3C3=C2C(=O)CC(C)(C)C3)cc(OC)c1O (stereo unspecified)	–	–	–	–	–	–
Cc1c(NC(=O)CS(=O)(=O)c2ccccc2)c(=O)n(-c2ccccc2)n1C	–	–	–	–	–	–
Cc1ccc(C(=O)NS(=O)(=O)c2ccc(N=NN(C)C)cc2)cc1	–	–	–	–	–	2
COc1cccc(-c2cc(C(F)(F)F)n3nc(C(=O)N4CCCCC4c4cccnc4)cc3n2)c1 (stereo unspecified)	–	–	–	–	–	–
Clc1ccc(-c2c[nH]c3ccccc23)nn1	–	–	63	–	–	–
Cc1cccc(CSc2nc(N)c(C#N)c(-c3cccs3)c2C#N)c1	–	–	–	–	–	–
O=C(CCC1CCCN(C(=O)C2(c3ccccc3)CC2)C1)N1CCN(c2ccccn2)CC1 (stereo unspecified)	–	·	·	–	·	·
CC(C)c1ccccc1NC(=O)COC(=O)c1c2c(nc3ccccc13)CCN(Cc1ccccc1)C2	–	–	–	–	–	2.1
Cc1c(Nc2cc(N3CCCCCC3)c3nonc3c2[N+](=O)[O-])c(=O)n(-c2ccccc2)n1C	–	–	51	–	–	–
Cc1onc(-c2ccccc2)c1C(=O)NC(=S)NNC(=O)c1cccnc1	–	–	–	–	–	–
CCCNC1=C(N(C(C)=O)c2cccc(F)c2)C(=O)c2ccccc2C1=O	52.4	–	–	–	–	–
CC(=O)c1ccc(N2C(=O)C3C(C2=O)C(C(=O)c2ccc(Cl)cc2)N2CCCC32)cc1 (stereo unspecified)	–	–	–	–	–	2
CCOC(=O)C(=O)NNc1ccc(C)cc1	–	–	–	–	–	2
COc1ccc(C(=O)NCCOc2cccc(OC)c2)cc1	–	–	67.5	–	–	–
Cc1ccc(S(=O)(=O)N2CCOCC2)cc1NC(=O)CSc1nnc2cc(C)c3ccccc3n12	–	–	54	–	–	–
Cc1ccc(N2C(=O)[C@@H]3[C@H](C2=O)[C@H]2C=C(C(=O)c4ccccc4)C=CN2[C@@H]3C(=O)c2ccc(Cl)cc2)cc1	–	–	–	–	–	2.1
COc1cc(C2Nc3ccc4ncccc4c3C3=C2C(=O)CCC3)cc(OC)c1O (stereo unspecified)	50	–	–	–	–	–
O=C1[C@H]2[C@H](ON3CCCC[C@H]23)C(=O)N1c1ccc(Cl)cc1	–	–	–	–	–	–
COc1ccc(O)c(N)c1	–	–	61.8	–	–	–
CCOc1cc(C=O)ccc1OCC(=O)N1CCCC1	–	–	–	–	–	–
COc1ccc(C2NN=C(c3ccc(C)cc3)S2)cc1OC (stereo unspecified)	–	–	–	–	–	2.9

Assay outcomes deposited in PubChem BioAssay by several laboratories.
